What was measured:
D(4) dopamine receptor [1] = target: T1, D(4) dopamine receptor (Homo sapiens, UniProt P21917); experiment: Displacement of [3H]spiperone from human Dopamine receptor D4.4 expressed in CHO cells; format: cell-based
T1 sequence (P21917 whole entry): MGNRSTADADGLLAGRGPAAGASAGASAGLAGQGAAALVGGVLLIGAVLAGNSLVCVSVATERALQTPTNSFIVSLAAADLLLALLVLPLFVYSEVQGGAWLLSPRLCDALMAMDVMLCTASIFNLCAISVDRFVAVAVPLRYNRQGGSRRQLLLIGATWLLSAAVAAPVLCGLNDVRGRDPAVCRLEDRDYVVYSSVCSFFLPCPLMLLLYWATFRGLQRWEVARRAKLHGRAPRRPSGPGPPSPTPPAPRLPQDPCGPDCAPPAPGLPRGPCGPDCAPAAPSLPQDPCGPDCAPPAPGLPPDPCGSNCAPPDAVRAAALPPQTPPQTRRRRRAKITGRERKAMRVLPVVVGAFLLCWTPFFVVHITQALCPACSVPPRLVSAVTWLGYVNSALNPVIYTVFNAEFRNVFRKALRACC
Summary of the method: (§1)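 Membranes from CHO cells stably expressing human D2short, D3 or D4.4 receptor, 5-25 µg protein/tube, competing against [3H]spiperone. Eight concentrations in triplicate, 2-4 independent experiments. Sigmoid nonlinear fit gives IC50, converted to Ki by Cheng-Prusoff; reported as mean ± SEM; Hill slopes fit a one-site model.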

D(2) dopamine receptor [2] = target: T2, D(2) dopamine receptor (Homo sapiens, UniProt P14416); experiment: Displacement of [3H]spiperone from human Dopamine receptor D2L expressed in CHO cells; format: cell-based
D(3) dopamine receptor = D(3) dopamine receptor (Homo sapiens, UniProt P35462); experiment: Displacement of [3H]spiperone from human Dopamine receptor D3 expressed in CHO cells; format: cell-based; summary of the method: as §1
D(2) dopamine receptor [3] = target: T2, D(2) dopamine receptor; experiment: Displacement of [3H]spiperone from human Dopamine receptor D2S expressed in CHO cells; format: cell-based; summary of the method: as §1
D(1A) dopamine receptor [4] = target: T3, D(1A) dopamine receptor (Bos taurus, UniProt Q95136); experiment: Binding affinity against Dopamine receptor D1 from bovine striatal membranes using [3H]SCH-23390 as radioligand
Summary of the method: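 Bovine striatal membranes, 25 µg protein/tube, competing against [3H]SCH 23390 (Kd 0.27-0.32 nM). Eight concentrations in triplicate, 2-4 independent experiments. Sigmoid nonlinear fit gives IC50, converted to Ki by Cheng-Prusoff; reported as mean ± SEM.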

D(1A) dopamine receptor [5] = target: T3, D(1A) dopamine receptor; experiment: Displacement of [3H]SCH-23390 from Dopamine receptor D1 of bovine striatal membranes
[6] = target: T4, D(4) dopamine receptor (Homo sapiens) (UniProt P21917); experiment: Agonistic effect was measured by the stimulation of mitogenesis at dopamine D4.2 receptor; format: functional
T4 sequence (whole entry): T1 sequence (P21917 whole entry)
Summary of the method: (§2)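 CHO10001A cells stably expressing human D4.2 receptor, seeded at 10 000 cells/well and grown 75 h in medium with 10% FCS. Cells rinsed with serum-free medium, then given seven concentrations (final 0.001-1000 nM) for 16-18 h. [3H]thymidine 0.25 µCi/well added for 2 h at 37 °C, then filter harvest and counting. Quadruplicates, 6 experiments, normalized mean curve; EC50 from mean curves.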

D(4) dopamine receptor [7] = target: T1, D(4) dopamine receptor; experiment: (§3) Effective dose was measured by the stimulation of mitogenesis at dopamine D4.2 receptor; format: functional; summary of the method: as §2
[8] = target: T4, D(4) dopamine receptor (Homo sapiens); experiment: as §3; format: functional; summary of the method: as §2

T2 sequence (P14416 whole entry): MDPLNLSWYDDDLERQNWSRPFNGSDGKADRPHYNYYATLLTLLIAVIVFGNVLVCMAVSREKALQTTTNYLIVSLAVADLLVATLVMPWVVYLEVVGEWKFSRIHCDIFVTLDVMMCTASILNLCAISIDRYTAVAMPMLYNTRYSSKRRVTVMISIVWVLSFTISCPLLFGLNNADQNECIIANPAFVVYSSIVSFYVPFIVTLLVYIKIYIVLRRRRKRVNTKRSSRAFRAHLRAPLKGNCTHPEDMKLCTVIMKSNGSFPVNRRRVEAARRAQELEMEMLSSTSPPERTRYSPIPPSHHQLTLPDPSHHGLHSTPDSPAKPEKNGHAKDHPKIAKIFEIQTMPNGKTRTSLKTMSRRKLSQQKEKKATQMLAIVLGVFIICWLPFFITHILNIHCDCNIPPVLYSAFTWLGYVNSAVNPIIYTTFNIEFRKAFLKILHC
T3 sequence (Q95136 whole entry): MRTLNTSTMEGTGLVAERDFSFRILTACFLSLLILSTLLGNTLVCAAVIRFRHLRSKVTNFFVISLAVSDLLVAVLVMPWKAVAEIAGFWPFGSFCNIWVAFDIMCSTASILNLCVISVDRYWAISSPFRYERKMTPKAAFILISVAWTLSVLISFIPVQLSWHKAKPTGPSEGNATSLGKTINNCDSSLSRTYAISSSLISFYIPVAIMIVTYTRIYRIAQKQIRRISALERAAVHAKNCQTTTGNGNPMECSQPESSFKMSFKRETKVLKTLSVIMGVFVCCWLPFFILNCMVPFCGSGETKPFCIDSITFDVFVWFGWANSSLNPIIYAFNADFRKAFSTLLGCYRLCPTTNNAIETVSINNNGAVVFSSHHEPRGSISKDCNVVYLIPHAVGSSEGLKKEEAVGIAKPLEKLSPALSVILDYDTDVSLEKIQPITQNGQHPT
Sequence of D(3) dopamine receptor (P35462 whole entry): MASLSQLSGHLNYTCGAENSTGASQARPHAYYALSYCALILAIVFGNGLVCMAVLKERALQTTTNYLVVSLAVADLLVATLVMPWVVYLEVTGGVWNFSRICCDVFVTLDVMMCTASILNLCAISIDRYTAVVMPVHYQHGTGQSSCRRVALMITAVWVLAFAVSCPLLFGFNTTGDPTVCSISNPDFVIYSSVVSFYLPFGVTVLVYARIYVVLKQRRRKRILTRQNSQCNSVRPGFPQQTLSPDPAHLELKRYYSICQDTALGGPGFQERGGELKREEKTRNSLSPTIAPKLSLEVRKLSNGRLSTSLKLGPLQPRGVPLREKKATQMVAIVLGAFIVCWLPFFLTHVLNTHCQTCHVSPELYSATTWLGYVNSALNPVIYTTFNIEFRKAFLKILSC

Row | SMILES | Ki (D(4) dopamine receptor [1]) [nM] | Ki (D(2) dopamine receptor [2]) [nM] | Ki (D(3) dopamine receptor) [nM] | Ki (D(2) dopamine receptor [3]) [nM] | Ki (D(1A) dopamine receptor [4]) [nM] | Ki (D(1A) dopamine receptor [5]) [nM] | Effect [6] [%] | EC50 (D(4) dopamine receptor [7]) [nM] | ED50 [8] [nM]
1 | N#Cc1ccc2[nH]c(CN3CCN(c4ccc(Cl)cc4)CC3)cc2c1 | 2.1 | 7900 | 13000 | 7600 | 5300 |  |  |  | 
2 | N#Cc1ccc2[nH]cc(CN3CCN(c4ccc(Cl)cc4)CC3)c2c1 | 29 | 4300 | 6400 | 2600 |  | 550 |  |  | 
3 | N#Cc1ccc2[nH]c(CN3CCN(c4ccc(F)cc4)CC3)cc2c1 | 1 | 28000 | 15000 | 19000 | 8600 |  | 30 | 9.4 | 
4 | N#Cc1ccc2cc(CN3CCN(c4ccccc4Cl)CC3)[nH]c2c1 | 3.4 |  | 920 |  | 1900 |  |  |  | 
5 | N#Cc1ccc2cc(CN3CCN(c4ccccc4)CC3)[nH]c2c1 | 3.6 | 5600 | 3100 | 2500 | 5300 |  |  |  | 
6 | N#Cc1ccc2[nH]cc(CN3CCN(c4ccc(Cl)c(Cl)c4)CC3)c2c1 | 22 | 790 | 870 | 480 |  | 450 |  |  | 
7 | N#Cc1ccc2[nH]c(CN3CCN(c4ccc(Cl)c(Cl)c4)CC3)cc2c1 | 7.5 | 43000 | 20000 | 36000 | 11000 |  |  |  | 
8 | N#Cc1ccc2cc(CN3CCN(c4ccc(Cl)c(Cl)c4)CC3)[nH]c2c1 | 9 | 2000 | 33000 | 1400 | 880 |  |  |  | 
9 | N#Cc1ccc2[nH]cc(CN3CCN(c4ccccc4)CC3)c2c1 | 50 | 34000 | 4400 | 3500 |  | 3000 |  |  | 
10 | N#Cc1ccc2[nH]c(CN3CCN(c4ccccc4)CC3)cc2c1 | 0.52 | 3100 | 1700 | 290 |  | 13000 | 35 |  | 1.5
11 | N#Cc1ccc2[nH]cc(CN3CCN(c4ccccc4Cl)CC3)c2c1 | 17 | 1400 | 550 | 540 |  | 510 |  |  | 
12 | N#Cc1ccc2[nH]c(CN3CCN(c4ccccc4Cl)CC3)cc2c1 | 1.4 | 2300 | 1700 | 950 |  | 7500 |  |  | 
13 | N#Cc1ccc2[nH]cc(CN3CCN(c4ccc(F)cc4)CC3)c2c1 | 110 | 2400 | 5200 | 1800 |  | 490 |  |  | 

From ChEMBL document CHEMBL1133533 (J Med Chem, 2000)
